Data taken from ChEMBL document CHEMBL1926569, “Novel (E)-1-(4-methyl-2-(alkylamino)thiazol-5-yl)-3-arylprop-2-en-1-ones as potent antimicrobial agents” (2011).
≈ marks a conversion by molar mass, not a printed value.

What was measured:
Staphylococcus aureus [1] = experiment: Antibacterial activity against Staphylococcus aureus ATCC 6538 after 24 hrs by microdilution method; type: functional; settings: ATCC 6538, 24 h
Outline: (§1)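 Broth microdilution in 96-well plates. Bacterial suspensions were adjusted in sterile saline to 1.0 × 10⁵ CFU/ml, prepared daily and kept at 4 °C. Compound was added to LB broth with 1.0 × 10⁴ CFU per well and shaken at 160 rpm for 24 h at […] (so in the source). MIC is the lowest concentration with no visible growth under a binocular microscope. OD655 was also read. Duplicate, repeated three times.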

Bacillus cereus [2] = experiment: Antibacterial activity against clinical isolate of Bacillus cereus after 24 hrs by microdilution method; type: functional; outline: as §1
Micrococcus flavus [3] = experiment: Antibacterial activity against Micrococcus flavus ATCC 10240 after 24 hrs by microdilution method; type: functional; settings: ATCC 10240, 24 h; outline: as §1
Listeria monocytogenes [4] = experiment: Antibacterial activity against Listeria monocytogenes NCTC 7973 after 24 hrs by microdilution method; type: functional; settings: NCTC 7973, 24 h; outline: as §1
Pseudomonas aeruginosa [5] = experiment: Antibacterial activity against Pseudomonas aeruginosa ATCC 27853 after 24 hrs by microdilution method; type: functional; settings: ATCC 27853, 24 h; outline: as §1
Salmonella typhimurium [6] = experiment: Antibacterial activity against Salmonella Typhimurium ATCC 13311 after 24 hrs by microdilution method; type: functional, Salmonella enterica subsp. enterica serovar Typhimurium; settings: Salmonella enterica, ATCC 13311, 24 h; outline: as §1
Escherichia coli [7] = experiment: Antibacterial activity against Escherichia coli ATCC 35210 after 24 hrs by microdilution method; type: functional; settings: ATCC 35210, 24 h; outline: as §1
Enterococcus faecalis [8] = experiment: Antibacterial activity against Enterococcus faecalis isolated from human after 24 hrs by microdilution method; type: functional; outline: as §1
Staphylococcus aureus [9] = experiment: Antibacterial activity against Staphylococcus aureus ATCC 6538 incubated for 24 hrs followed by serial sub-cultivation for 24 hrs by microdilution method; type: functional; settings: ATCC 6538, 24 h
Outline: (§2)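 MBC: after the 24 h LB broth microdilution (1.0 × 10⁴ CFU per well, 160 rpm), wells were serially sub-cultured into fresh broth plates and incubated a further 24 h. MBC is the lowest concentration with no visible growth, taken as 99.5% killing of the original inoculum. Duplicate, repeated three times.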

Bacillus cereus [10] = experiment: Antibacterial activity against clinical isolate of Bacillus cereus incubated for 24 hrs followed by serial sub-cultivation for 24 hrs by microdilution; type: functional; outline: as §2
Micrococcus flavus [11] = experiment: Antibacterial activity against Micrococcus flavus ATCC 10240 incubated for 24 hrs followed by serial sub-cultivation for 24 hrs by microdilution; type: functional; settings: ATCC 10240, 24 h; outline: as §2
Listeria monocytogenes [12] = experiment: Antibacterial activity against Listeria monocytogenes NCTC 7973 incubated for 24 hrs followed by serial sub-cultivation for 24 hrs by microdilution; type: functional; settings: NCTC 7973, 24 h; outline: as §2
Pseudomonas aeruginosa [13] = experiment: Antibacterial activity against Pseudomonas aeruginosa ATCC 27853 incubated for 24 hrs followed by serial sub-cultivation for 24 hrs by microdilution; type: functional; settings: ATCC 27853, 24 h; outline: as §2
Salmonella typhimurium [14] = experiment: Antibacterial activity against Salmonella Typhimurium ATCC 13311 incubated for 24 hrs followed by serial sub-cultivation for 24 hrs by microdilution; type: functional, Salmonella enterica subsp. enterica serovar Typhimurium; settings: Salmonella enterica, ATCC 13311, 24 h; outline: as §2
Escherichia coli [15] = experiment: Antibacterial activity against Escherichia coli ATCC 35210 incubated for 24 hrs followed by serial sub-cultivation for 24 hrs by microdilution; type: functional; settings: ATCC 35210, 24 h; outline: as §2
Enterococcus faecalis [16] = experiment: Antibacterial activity against Enterococcus faecalis isolated from human incubated for 24 hrs followed by serial sub-cultivation for 24 hrs by microdilution; type: functional; outline: as §2
Aspergillus ochraceus [17] = experiment: Antifungal activity against Aspergillus ochraceus ATCC 12066 after 72 hrs by serial dilution technique; type: functional; settings: ATCC 12066, 72 h
Outline: (§3)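 Modified microdilution in 96-well plates. Fungi were kept on malt agar at 4 °C. Spores were washed off in sterile 0.85% saline with 0.1% Tween 80. Compounds were dissolved at 1 mg/ml in 5% DMSO with 0.1% Tween 80 and added to malt broth with inoculum. Plates were shaken at 160 rpm for 72 h at 28 °C. Duplicate, repeated three times.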

Aspergillus niger [18] = experiment: Antifungal activity against Aspergillus niger ATCC 6275 after 72 hrs by serial dilution technique; type: functional; settings: ATCC 6275, 72 h; outline: as §3
Aspergillus flavus [19] = experiment: Antifungal activity against Aspergillus flavus ATCC 9643 after 72 hrs by serial dilution technique; type: functional; settings: ATCC 9643, 72 h; outline: as §3
Talaromyces funiculosus [20] = experiment: Antifungal activity against Penicillium funiculosum ATCC 36839 after 72 hrs by serial dilution technique; type: functional; settings: ATCC 36839, 72 h; outline: as §3
Penicillium ochrochloron [21] = experiment: Antifungal activity against Penicillium ochrochloron ATCC 9112 after 72 hrs by serial dilution technique; type: functional; settings: ATCC 9112, 72 h; outline: as §3
Trichoderma viride [22] = experiment: Antifungal activity against Trichoderma viride IAM 5061 after 72 hrs by serial dilution technique; type: functional; settings: IAM 5061, 72 h; outline: as §3
Candida albicans [23] = experiment: Antifungal activity against Candida albicans isolated from human after 72 hrs by serial dilution technique; type: functional; outline: as §3
Aspergillus ochraceus [24] = experiment: Antifungal activity against Aspergillus ochraceus ATCC 12066 incubated for 72 hrs followed by serial sub-cultivation for 72 hrs by serial dilution technique; type: functional; settings: ATCC 12066, 72 h
Outline: (§4)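 MFC: material from 72 h malt broth microdilution wells was serially sub-cultured into fresh broth plates and incubated a further 72 h at 28 °C. Fungicidal concentration is taken from growth after sub-culture. Duplicate, repeated three times.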

Aspergillus fumigatus [25] = experiment: Antifungal activity against Aspergillus fumigatus isolated from human incubated for 72 hrs followed by serial sub-cultivation for 72 hrs by serial dilution technique; type: functional; outline: as §4
Aspergillus niger [26] = experiment: Antifungal activity against Aspergillus niger ATCC 6275 incubated for 72 hrs followed by serial sub-cultivation for 72 hrs by serial dilution technique; type: functional; settings: ATCC 6275, 72 h; outline: as §4
Aspergillus flavus [27] = experiment: Antifungal activity against Aspergillus flavus ATCC 9643 incubated for 72 hrs followed by serial sub-cultivation for 72 hrs by serial dilution technique; type: functional; settings: ATCC 9643, 72 h; outline: as §4
Talaromyces funiculosus [28] = experiment: Antifungal activity against Penicillium funiculosum ATCC 36839 incubated for 72 hrs followed by serial sub-cultivation for 72 hrs by serial dilution technique; type: functional; settings: ATCC 36839, 72 h; outline: as §4
Penicillium ochrochloron [29] = experiment: Antifungal activity against Penicillium ochrochloron ATCC 9112 incubated for 72 hrs followed by serial sub-cultivation for 72 hrs by serial dilution technique; type: functional; settings: ATCC 9112, 72 h; outline: as §4
Trichoderma viride [30] = experiment: Antifungal activity against Trichoderma viride IAM 5061 incubated for 72 hrs followed by serial sub-cultivation for 72 hrs by serial dilution technique; type: functional; settings: IAM 5061, 72 h; outline: as §4
Candida albicans [31] = experiment: Antifungal activity against Candida albicans isolated from human incubated for 72 hrs followed by serial sub-cultivation for 72 hrs by serial dilution technique; type: functional; outline: as §4
Pseudomonas aeruginosa [32] = experiment: Ratio of ampicillin MIC to compound MIC for Pseudomonas aeruginosa ATCC 27853; type: functional
Aspergillus ochraceus [33] = experiment: Ratio of bifonazole to compound for Aspergillus ochraceus ATCC 12066; type: functional
Aspergillus niger [34] = experiment: Ratio of bifonazole to compound for Aspergillus niger ATCC 6275; type: functional
Talaromyces funiculosus [35] = experiment: Ratio of bifonazole to compound for Penicillium funiculosum ATCC 36839; type: functional
Penicillium ochrochloron [36] = experiment: Ratio of bifonazole to compound for Penicillium ochrochloron ATCC 9112; type: functional
Trichoderma viride [37] = experiment: Ratio of bifonazole to compound for Trichoderma viride IAM 5061; type: functional
Candida albicans [38] = experiment: Ratio of bifonazole to compound for Candida albicans isolated from human; type: functional
Aspergillus ochraceus [39] = experiment: Ratio of ketoconazole to compound for Aspergillus ochraceus ATCC 12066; type: functional
Aspergillus fumigatus [40] = experiment: Ratio of ketoconazole to compound for Aspergillus fumigatus isolated from human; type: functional
Penicillium ochrochloron [41] = experiment: Ratio of ketoconazole to compound for Penicillium ochrochloron ATCC 9112; type: functional
Candida albicans [42] = experiment: Ratio of ketoconazole to compound for Candida albicans isolated from human; type: functional
Aspergillus ochraceus [43] = experiment: Antifungal activity against Aspergillus ochraceus after 72 hrs by serial dilution technique

Compound: CCNc1nc(C)c(C(=O)/C=C/c2ccccc2Cl)s1
- MIC (Staphylococcus aureus [1]): 81.7 µM (≈ 25.1 µg/mL)
- MIC (Bacillus cereus [2]): 32.7 µM (≈ 10 µg/mL)
- MIC (Micrococcus flavus [3]): 65.3 µM (≈ 20 µg/mL)
- MIC (Listeria monocytogenes [4]): 98.1 µM (≈ 30.1 µg/mL)
- MIC (Pseudomonas aeruginosa [5]): 48.9 µM (≈ 15 µg/mL)
- MIC (Salmonella typhimurium [6]): 48.9 µM (≈ 15 µg/mL)
- MIC (Escherichia coli [7]): 48.9 µM (≈ 15 µg/mL)
- MIC (Enterococcus faecalis [8]): 48.9 µM (≈ 15 µg/mL)
- MBC (Staphylococcus aureus [9]): 98.1 µM (≈ 30.1 µg/mL)
- MBC (Bacillus cereus [10]): 65.3 µM (≈ 20 µg/mL)
- MBC (Micrococcus flavus [11]): 98.1 µM (≈ 30.1 µg/mL)
- MBC (Listeria monocytogenes [12]): 114 µM (≈ 35.1 µg/mL)
- MBC (Pseudomonas aeruginosa [13]): 61.1 µM (≈ 18.7 µg/mL)
- MBC (Salmonella typhimurium [14]): 61.1 µM (≈ 18.7 µg/mL)
- MBC (Escherichia coli [15]): 61.1 µM (≈ 18.7 µg/mL)
- MBC (Enterococcus faecalis [16]): 61.1 µM (≈ 18.7 µg/mL)
- MIC (Aspergillus ochraceus [17]): 32.7 µM (≈ 10 µg/mL)
- MIC (Aspergillus niger [18]): 49 µM (≈ 15 µg/mL)
- MIC (Aspergillus flavus [19]): 49 µM (≈ 15 µg/mL)
- MIC (Talaromyces funiculosus [20]): 32.7 µM (≈ 10 µg/mL)
- MIC (Penicillium ochrochloron [21]): 32.7 µM (≈ 10 µg/mL)
- MIC (Trichoderma viride [22]): 32.7 µM (≈ 10 µg/mL)
- MIC (Candida albicans [23]): 32.7 µM (≈ 10 µg/mL)
- MFC (Aspergillus ochraceus [24]): 49 µM (≈ 15 µg/mL)
- MFC (Aspergillus fumigatus [25]): 65.3 µM (≈ 20 µg/mL)
- MFC (Aspergillus niger [26]): 65.3 µM (≈ 20 µg/mL)
- MFC (Aspergillus flavus [27]): 65.3 µM (≈ 20 µg/mL)
- MFC (Talaromyces funiculosus [28]): 65.3 µM (≈ 20 µg/mL)
- MFC (Penicillium ochrochloron [29]): 65.3 µM (≈ 20 µg/mL)
- MFC (Trichoderma viride [30]): 65.3 µM (≈ 20 µg/mL)
- MFC (Candida albicans [31]): 65.3 µM (≈ 20 µg/mL)
- Ratio (Pseudomonas aeruginosa [32]): 10
- Ratio (Aspergillus ochraceus [33]): 10
- Ratio (Aspergillus niger [34]): 10
- Ratio (Talaromyces funiculosus [35]): 10
- Ratio (Penicillium ochrochloron [36]): 10
- Ratio (Trichoderma viride [37]): 10
- Ratio (Candida albicans [38]): 10
- Ratio (Aspergillus ochraceus [39]): 10
- Ratio (Aspergillus fumigatus [40]): 10
- Ratio (Penicillium ochrochloron [41]): 10
- Ratio (Candida albicans [42]): 10
- MIC (Aspergillus ochraceus [43]): 49 µM (≈ 15 µg/mL)
